Assay results as given in ChEMBL document CHEMBL4052594, “Discovery of Pyrrolidine-Containing GPR40 Agonists: Stereochemistry Effects a Change in Binding Mode” (J Med Chem, 2017).
The source made the active and inactive calls. No cut-off for these calls is given here.

Columns and labels:
[1] = biological target: T1, Free fatty acid receptor 1 (Homo sapiens, UniProt O14842); assay: Agonist activity at human GPR40 inducibly expressed in HEK293 cells assessed as increase in intracellular calcium flux measured for 100 secs by FLIPR assay; type: functional, cell-based
[2] = biological target: Free fatty acid receptor 1 (Mus musculus) (UniProt Q76JU9); assay: Agonist activity at mouse GPR40 inducibly expressed in HEK293 cells assessed as increase in intracellular calcium flux measured for 100 secs by FLIPR assay; type: functional, cell-based
[3] = biological target: T1, Free fatty acid receptor 1; assay: Agonist activity at human GPR40 expressed in CHO-A12 cells assessed as increase in intracellular calcium flux measured for 100 secs by FLIPR assay; type: functional, cell-based
[4] = biological target: T2, Free fatty acid receptor 1 (Mus musculus, UniProt Q76JU9); assay: Agonist activity at mouse GPR40 expressed in CHO-A12 cells assessed as increase in intracellular calcium flux measured for 100 secs by FLIPR assay; type: functional, cell-based
[5] = biological target: Free fatty acid receptor 1 (Mus musculus) (UniProt Q76JU9); assay: Intrinsic activity at mouse GPR40 expressed in CHO-A12 cells assessed as increase in intracellular calcium flux at 8.3 uM measured for 100 secs by FLIPR assay […]; type: functional, cell-based
[6] = biological target: T3, Peroxisome proliferator-activated receptor gamma (Homo sapiens, UniProt P37231); assay: Transactivation of human Gal4 fused PPARgamma-LBD expressed in HEK293 cells after 18 hrs by luciferase reporter gene assay; type: cell-based
T3 sequence (P37231 whole entry): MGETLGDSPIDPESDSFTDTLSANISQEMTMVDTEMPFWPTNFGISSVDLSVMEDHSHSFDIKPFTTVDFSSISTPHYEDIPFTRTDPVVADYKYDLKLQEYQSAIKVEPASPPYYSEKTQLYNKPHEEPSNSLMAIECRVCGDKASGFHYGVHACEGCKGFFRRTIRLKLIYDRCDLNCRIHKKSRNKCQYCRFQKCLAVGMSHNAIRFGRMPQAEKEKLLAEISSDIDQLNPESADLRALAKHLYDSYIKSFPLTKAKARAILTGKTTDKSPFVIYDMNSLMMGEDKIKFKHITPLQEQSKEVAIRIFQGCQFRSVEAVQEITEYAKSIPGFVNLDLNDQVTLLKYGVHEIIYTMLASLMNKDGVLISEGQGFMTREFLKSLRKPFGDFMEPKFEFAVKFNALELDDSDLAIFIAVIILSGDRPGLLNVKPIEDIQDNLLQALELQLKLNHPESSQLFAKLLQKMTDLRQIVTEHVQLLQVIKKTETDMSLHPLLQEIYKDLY
Outline: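 Gal4 gene reporter transactivation assay for PPARγ; EC50 and Ymax reported.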

[7] = biological target: T4, PPARgamma (Homo sapiens, UniProt P37231); assay: Transactivation of human Gal4 fused PPARgamma-LBD expressed in HEK293 cells at 4.8 uM after 18 hrs by luciferase reporter gene assay relative to […]; type: cell-based; details: HEK293 cells expressing Gal4-fused human PPARgamma-LBD
T4 sequence (P37231 whole entry): T3 sequence (P37231 whole entry)

[8] = biological target: Free fatty acid receptor 1 (Mus musculus) (UniProt Q76JU9); assay: Agonist activity at GPR40 in C57BL/6J mouse primary pancreatic islets assessed as increase in glucose-stimulated insulin secretion after 1 hr by ELISA
Outline: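 Primary islets isolated from mice; insulin secretion measured across 0.016-2.0 µM compound to assess glucose-stimulated insulin secretion.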

[9] = biological target: T2, Free fatty acid receptor 1; assay: (§1) Agonist activity at GPR40 in mouse STC1 cells assessed as induction of GLP-1 secretion measured after 1 hr by HTRF assay; type: cell-based
[10] = biological target: T1, Free fatty acid receptor 1; assay: Agonist activity at human GPR40 transfected in HEK293 cells assessed as induction of cAMP accumulation incubated for 30 to 45 mins by HTRF assay; type: functional, cell-based
[11] = biological target: T1, Free fatty acid receptor 1; assay: Intrinsic activity at human GPR40 transfected in HEK293 cells assessed as induction of cAMP accumulation at 16.7 uM incubated for 30 to 45 mins by HTRF assay relative to […]; type: functional, cell-based
[12] = test system: Mus musculus; assay: Antidiabetic activity in C57BL/6J mouse assessed as change in plasma glucose AUC (0 to 120 mins) at 1 mg/kg, po administered 1 hr prior to glucose challenge by oral glucose tolerance test; type: functional
Outline: (§2)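 C57BL/6J mice dosed orally at 0.3 or 1 mg/kg 1 h before an oral glucose bolus. Plasma glucose sampled at -60, -20, 0, 20, 40, 60 and 120 min; glucose AUC0-120 expressed relative to vehicle.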

[13] = test system: Mus musculus; assay: Decrease in blood glucose level in C57BL/6J mouse at 0.3 mg/kg, po administered 1 hr prior to glucose challenge measured up to 120 mins by oral glucose tolerance test; type: functional, organism-based; outline: as §2
[14] = Terminal half life in CD-1 mouse at 0.2 mg/kg, iv by LC-MS/MS analysis; type: ADME, organism-based; details: in vivo, read-out: beta t1/2 (converted)
[15] = Volume of distribution at steady state in CD-1 mouse at 0.2 mg/kg, iv by LC-MS/MS analysis; type: ADME, organism-based; details: in vivo, read-out: Vdss
[16] = Clearance in CD-1 mouse at 0.2 mg/kg, iv by LC-MS/MS analysis; type: ADME, organism-based; details: in vivo
[17] = Oral bioavailability in C57BL6 mouse at 0.5 mg/kg; type: ADME, organism-based; details: in vivo
[18] = Fraction unbound in mouse plasma; type: ADME, cell-free
[19] = Fraction unbound in human plasma; type: ADME, cell-free
[20] = Half life in human liver microsomes; type: ADME, microsome
[21] = Half life in mouse liver microsomes; type: ADME, microsome
[22] = Half life in cynomolgus monkey liver microsomes; type: ADME, Macaca fascicularis, microsome
[23] = test system: Rattus norvegicus; assay: Toxicity in rat assessed as effect on mean arterial blood pressure at 80 mg/kg administered as single dose; type: organism-based; details: in vivo
Outline: (§3)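 Male rats fitted with telemetry received a single 80 mg/kg dose. Heart rate and blood pressure recorded by telemetry; locomotor activity monitored.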

[24] = test system: Rattus norvegicus; assay: Toxicity in rat assessed as effect on heart rate at 80 mg/kg administered as single dose; type: organism-based; details: in vivo; outline: as §3
[25] = test system: Rattus norvegicus; assay: Toxicity in rat assessed as induction of hyperactivity at 80 mg/kg administered as single dose; type: organism-based; details: in vivo; outline: as §3
[26] = biological target: T5, Peroxisome proliferator-activated receptor gamma (Mus musculus, UniProt P37238); assay: Agonist activity at PPARgamma in mouse 3T3L1 cells assessed as increase in insulin induced adipocyte differentiation by measuring free glycerol levels at 3 uM; type: cell-based
T5 sequence (P37238 whole entry): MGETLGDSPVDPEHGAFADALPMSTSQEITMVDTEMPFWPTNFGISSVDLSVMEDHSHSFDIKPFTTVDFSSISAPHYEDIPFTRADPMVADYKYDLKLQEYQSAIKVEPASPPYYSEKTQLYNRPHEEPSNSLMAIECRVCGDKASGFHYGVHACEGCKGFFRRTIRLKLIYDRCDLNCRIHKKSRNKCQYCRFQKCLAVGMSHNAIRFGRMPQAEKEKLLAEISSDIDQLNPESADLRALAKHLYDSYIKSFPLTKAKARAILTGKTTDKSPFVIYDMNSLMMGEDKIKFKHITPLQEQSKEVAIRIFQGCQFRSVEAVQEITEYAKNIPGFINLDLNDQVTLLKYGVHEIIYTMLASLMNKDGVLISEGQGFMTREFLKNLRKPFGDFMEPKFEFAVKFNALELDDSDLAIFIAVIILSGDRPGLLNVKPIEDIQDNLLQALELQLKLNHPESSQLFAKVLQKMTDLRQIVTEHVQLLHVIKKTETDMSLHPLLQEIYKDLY
Outline: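 3T3L1 cells incubated with compound at 3 µM; free glycerol levels measured as a marker of PPARγ-mediated adipocyte differentiation.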

[27] = biological target: Cytochrome P450 3A4 (Homo sapiens, UniProt P08684); assay: Inhibition of CYP3A4 (unknown origin); type: ADME
[28] = biological target: T1, Free fatty acid receptor 1; assay: Potentiation of DHA-induced agonist activity at human GPR40 inducibly expressed in HEK293 cells assessed as increase in intracellular calcium flux at 3 nM measured for 100 secs by FLIPR assay; type: functional, cell-based
Outline: (§4)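 Ca2+ FLIPR concentration-response to DHA in inducible hGPR40 cells, alone or with fixed added test compound (3 nM or 10 nM); curve shift assessed.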

[29] = biological target: T3, Peroxisome proliferator-activated receptor gamma; assay: Binding affinity to PPARgamma (unknown origin); type: ADME
[30] = biological target: T6, Nuclear receptor subfamily 1 group I member 2 (Homo sapiens, UniProt O75469); assay: Antagonist activity at PXR (unknown origin); type: ADME
T6 sequence (O75469 whole entry): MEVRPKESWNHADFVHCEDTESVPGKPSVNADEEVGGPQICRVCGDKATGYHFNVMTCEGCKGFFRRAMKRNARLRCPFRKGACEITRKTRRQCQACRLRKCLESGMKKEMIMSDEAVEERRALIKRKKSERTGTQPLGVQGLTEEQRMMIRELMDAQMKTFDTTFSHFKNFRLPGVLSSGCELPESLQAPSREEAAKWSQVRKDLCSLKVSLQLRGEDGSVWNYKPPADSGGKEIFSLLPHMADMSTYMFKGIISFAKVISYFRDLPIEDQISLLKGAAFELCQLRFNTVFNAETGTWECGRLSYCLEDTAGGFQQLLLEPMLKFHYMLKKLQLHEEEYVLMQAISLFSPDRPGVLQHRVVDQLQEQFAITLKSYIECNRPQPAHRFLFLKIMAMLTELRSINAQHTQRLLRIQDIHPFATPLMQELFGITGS

[31] = Antagonist activity at sodium channel (unknown origin); details: human
[32] = biological target: T1, Free fatty acid receptor 1; assay: Binding affinity to human GPR40 expressed in HEK293 cell membranes after 1 hr by radioligand displacement based scintillation counting method
Outline: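 Binding of human GPR40 measured as Ki against a radioligand. Mean of at least two runs. Displacement of the label appears as a negative slope and potentiation as a positive one.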

[33] = biological target: T1, Free fatty acid receptor 1; assay: Potentiation of DHA-induced agonist activity at human GPR40 inducibly expressed in HEK293 cells assessed as increase in intracellular calcium flux at 10 nM measured for 100 secs by FLIPR assay; type: functional, cell-based; outline: as §4
[34] = biological target: T1, Free fatty acid receptor 1; assay: Potentiation of DHA-induced agonist activity at human GPR40 inducibly expressed in HEK293 cells assessed as increase in intracellular calcium flux at agonism EC50 measured for 100 secs by FLIPR assay; type: functional, cell-based
[35] = Cmax in C57BL/6J mouse at 10 mg/kg, po; type: ADME, organism-based; design: dose 10 mg/kg, route oral; details: in vivo
[36] = AUC (0 to 4 hrs) in C57BL/6J mouse at 10 mg/kg, po; type: ADME, organism-based; design: time < 4 hr, dose 10 mg/kg, route oral; details: in vivo
[37] = test system: Mus musculus; assay: Antidiabetic activity in C57BL/6J mouse assessed as reduction of plasma glucose excursion at 10 to 100 mg/kg, po pretreated for 1 hr followed by glucose challenge measured up to 120 mins by iGTT; type: functional, organism-based
[38] = biological target: T1, Free fatty acid receptor 1; assay: Partial agonist activity at human GPR40 inducibly expressed in HEK293 cells assessed as increase in intracellular calcium flux measured for 100 secs by FLIPR assay; type: functional, cell-based
[39] = biological target: Free fatty acid receptor 1 (Mus musculus) (UniProt Q76JU9); assay: as §1; type: cell-based

T2 sequence (Q76JU9 whole entry): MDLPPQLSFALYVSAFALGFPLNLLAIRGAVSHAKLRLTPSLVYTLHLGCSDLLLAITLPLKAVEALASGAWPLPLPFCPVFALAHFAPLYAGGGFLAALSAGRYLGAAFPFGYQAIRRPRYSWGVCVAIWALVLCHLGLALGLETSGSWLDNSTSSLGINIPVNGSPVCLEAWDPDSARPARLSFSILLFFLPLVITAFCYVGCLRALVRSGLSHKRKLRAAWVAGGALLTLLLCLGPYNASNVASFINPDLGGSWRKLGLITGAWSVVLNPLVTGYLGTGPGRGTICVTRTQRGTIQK
Free fatty acid receptor 1 (Mus musculus), sequence (Q76JU9 whole entry, the tested form may be a part): as the sequence (Q76JU9 whole entry) above
T1 sequence (O14842 whole entry): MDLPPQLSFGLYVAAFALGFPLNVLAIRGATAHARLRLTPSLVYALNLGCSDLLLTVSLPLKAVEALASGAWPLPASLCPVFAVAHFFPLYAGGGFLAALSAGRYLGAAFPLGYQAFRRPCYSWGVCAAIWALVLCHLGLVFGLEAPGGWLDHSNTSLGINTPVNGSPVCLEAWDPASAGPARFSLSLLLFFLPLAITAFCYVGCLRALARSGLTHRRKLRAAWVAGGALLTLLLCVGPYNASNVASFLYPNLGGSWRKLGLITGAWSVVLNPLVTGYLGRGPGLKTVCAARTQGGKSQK
Cytochrome P450 3A4, sequence (P08684 whole entry): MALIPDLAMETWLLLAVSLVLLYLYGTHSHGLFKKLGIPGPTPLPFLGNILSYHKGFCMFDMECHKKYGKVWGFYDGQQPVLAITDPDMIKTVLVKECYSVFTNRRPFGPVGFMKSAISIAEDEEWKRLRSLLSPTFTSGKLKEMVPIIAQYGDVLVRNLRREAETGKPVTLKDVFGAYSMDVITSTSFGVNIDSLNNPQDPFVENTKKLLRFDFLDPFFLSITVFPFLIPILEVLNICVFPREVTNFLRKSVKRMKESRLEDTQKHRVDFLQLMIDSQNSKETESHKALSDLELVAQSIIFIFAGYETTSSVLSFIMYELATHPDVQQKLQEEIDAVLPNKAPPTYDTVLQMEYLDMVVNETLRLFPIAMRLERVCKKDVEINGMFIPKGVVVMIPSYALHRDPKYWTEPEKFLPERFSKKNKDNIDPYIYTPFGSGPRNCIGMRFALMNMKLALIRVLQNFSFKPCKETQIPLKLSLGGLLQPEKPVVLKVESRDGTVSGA

SMILES | EC50 [3] | EC50 [4] | Intrinsic activity [5] | EC50 [6] | Emax at 18 h, 4.8 µM [7] | EC50 [9] | EC50 [10] | Intrinsic activity [11] | Activity [12] | inhibition (INH) [30] | Ki [32] | further results
COc1ccc(F)c(-c2ccc(Cc3ccc(N4CC(C(F)(F)F)CC4CC(=O)O)cc3)c(C)c2)c1 (mixture of isomers) | – | – | – | – | – | – | – | – | – | – | – | Activity [1]: Active; Activity [2]: Active
COc1ccc(F)c(-c2ccc(Cc3ccc(N4C[C@H](C(F)(F)F)C[C@@H]4CC(=O)O)cc3)c(C)c2)c1 | 110 nM | 54 nM | 210% | 4400 nM | 40% | 330 nM | 210 nM | 140% | 39% | – | – | Activity [8]: Dose-dependent effect; Activity [13]: inactive; half-life [14]: 7 h; Vd [15]: 0.1 L/kg; clearance [16]: 0.2 mL/min/kg; bioavailability [17]: 83%; fraction unbound [18]: 0.011; fraction unbound [19]: 0.001; half-life [20]: > 2 h; half-life [21]: > 2 h; half-life [22]: > 2 h; Activity [23]: Non-Toxic; Activity [24]: Non-Toxic; Activity [25]: Toxic; Activity [26]: Active; IC50 [27]: 1700 nM; Activity [28]: Active; Activity [29]: 1.6 µM
Cc1ccccc1COc1ccc(N2CCC[C@H]2CC(=O)O)cc1 | 190 nM | 3400 nM | 41 to 73% | – | – | – | – | – | – | Active | – | inhibition (INH) [31]: Active
COc1ccc(F)c(-c2ccc(Cc3ccc(N4C[C@@H](C(F)(F)F)C[C@H]4CC(=O)O)cc3)c(C)c2)c1 | 490 nM | 2400 nM | 46% | – | – | 3200 nM | 2400 nM | 28% | inactive | – | 45 nM | Activity [33]: inactive; Activity [34]: inactive
O=C(O)C[C@@H]1CCCN1c1ccc(OCc2ccc(Cl)cc2Cl)cc1 | 340 nM | 4500 nM | 54 to 66% | 17000 nM | 54% | – | – | – | – | Active | 890 nM | INH [31]: 4 µM
Cc1ccccc1Oc1ccc(N2C[C@@H](C(F)(F)F)C[C@H]2CC(=O)O)cc1 | 73 nM | 330 nM | 84% | – | – | – | > 20000 nM | 5% | – | – | 35 to 39 nM | Cmax [35]: 4.7 µM; AUC(0-t) at 4 h [36]: 7 µM·h; Activity [37]: inactive; Activity [38]: Active; Activity [39]: inactive
